From paper PMC6178977 (Advanced functional materials, 2017)

Tests used:
[1] = Pyrene fluorescence assay; format: physicochemical
Outline: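 Pyrene served as fluorescent probe across a dilution series of polypeptide or conjugate. The I₁/I₃ ratio (370−373 nm peak over 381−384 nm peak) was plotted against polypeptide concentration. CAC was taken from the sigmoidal transition, which reflects nanoparticle disassembly and release of pyrene into the aqueous phase.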

Colo 205 cells = experiment: In vitro cytotoxicity, 72 h treatment; format: cell-based; conditions: Homo sapiens, COLO 205, 72 h
[2] = test system: subcutaneous HCT-116 xenograft; experiment: Tumor regression in subcutaneous HCT-116 xenograft model; format: in vivo, mice
[3] = cited from earlier work
HCT116 cells = experiment: In vitro cytotoxicity, 72 h treatment; format: cell-based; conditions: Homo sapiens, HCT-116, 72 h

In the case of (VPGAG)160–(YG)6–(CGG)8 [ATBP], the “CAC (critical aggregation concentration)” value [1] is reported as 3.6 µM.
With `Nc1ccn([C@@H]2O[C@H](CO)[C@@H](O)C2(F)F)c(=O)n1` [GEM, gemcitabine] the IC50 (Colo 205 cells) was 46.4 nM, the “tumor volume lower than PBS treated animals” value ([2]; 12 days after treatment) was ~ 3 fold and the median survival time ([2]; HCT-116 xenograft, 25 mg.kg^−1 day 0, 2, 4, Kaplan–Meier, n=6) was 21 days. For the same molecule, the plasma half-life [3] was ~ 10 minutes and the IC50 (HCT116 cells) was 4.1 nM.
